Six compounds from ChEMBL document CHEMBL5223158, “Identification of 2-Aminoacyl-1,3,4-thiadiazoles as Prostaglandin E2 and Leukotriene Biosynthesis Inhibitors” (ACS Med Chem Lett, 2023) can be followed below.

In test [1] the target is T1, Polyunsaturated fatty acid 5-lipoxygenase (Homo sapiens, UniProt P09917).
T1 sequence (P09917 whole entry): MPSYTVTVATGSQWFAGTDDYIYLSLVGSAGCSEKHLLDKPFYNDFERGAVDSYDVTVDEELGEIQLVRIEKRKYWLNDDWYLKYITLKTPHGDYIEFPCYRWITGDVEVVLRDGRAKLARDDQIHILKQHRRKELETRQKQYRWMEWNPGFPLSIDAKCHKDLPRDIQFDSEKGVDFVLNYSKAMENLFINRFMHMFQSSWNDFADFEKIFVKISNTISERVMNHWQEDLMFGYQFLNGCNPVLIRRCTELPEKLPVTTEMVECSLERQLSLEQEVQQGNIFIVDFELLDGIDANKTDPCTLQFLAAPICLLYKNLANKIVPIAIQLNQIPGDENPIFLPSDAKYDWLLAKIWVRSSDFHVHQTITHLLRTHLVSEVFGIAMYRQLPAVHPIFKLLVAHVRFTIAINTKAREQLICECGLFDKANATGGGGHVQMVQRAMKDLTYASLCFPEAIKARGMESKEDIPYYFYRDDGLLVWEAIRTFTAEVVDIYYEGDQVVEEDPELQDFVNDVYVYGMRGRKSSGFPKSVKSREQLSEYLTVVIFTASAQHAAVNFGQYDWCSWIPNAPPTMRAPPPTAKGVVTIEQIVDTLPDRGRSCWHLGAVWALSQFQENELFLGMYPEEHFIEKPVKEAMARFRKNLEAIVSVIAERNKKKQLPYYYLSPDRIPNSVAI
Description: Inhibition of human recombinant 5-LO expressed in Escherichia coli BL21 using arachidonic acid as substrate preincubated for 10 mins followed by substrate addition and measured after 10 mins by RP-HPLC analysis.

Test [2] deals with Macrophage. The test can be described thus: Inhibition of 5-LO product formation in Staphylococcus aureus activated human monocyte derived macrophages at 10 uM preincubated for 15 mins followed by Staphylococcus aureus activation for 90 mins by UPLC-MS/MS analysis. It is filed as functional, cell-based. As to conditions: time 105.0 min.
For test [3], the system named is A549. Description: Inhibition of PGE2 biosynthesis in IL-1β stimulated human A549 cells incubated for 24 hrs by ELISA. The note with it: dose 5-10 µM. For orientation: An ELISA detects its analyte on a solid surface through an enzyme-linked reagent.
The target in test [4] is T2, Polyunsaturated fatty acid 5-lipoxygenase (Homo sapiens) (UniProt P09917).
T2 sequence (whole entry): T1 sequence (P09917 whole entry)
Description: Inhibition of human recombinant 5-LO expressed in Escherichia coli BL21 using arachidonic acid as substrate assessed as residual activity at 10 uM preincubated for 10 mins followed by substrate addition and measured after 10 mins by RP-HPLC analysis relative to control. The note with it: time 20.0 min.

For test [5], the system named is Mus musculus. Description: Anti-inflammatory activity against CD-1 mouse model of zymosan-induced peritonitis assessed as reduction in leucocyte recruitment in peritoneal cavity at 3 mg/kg, ip pretreated with zymosan for 30 mins followed by compound addition and measured after 4 to 24 hrs by TC10 automated cell counter analysis. It is filed as functional, organism-based. The note with it: time 4-24 hrs.

Test [6] concerns Mus musculus. Description: Anti-inflammatory activity against CD-1 mouse model of zymosan-induced peritonitis assessed as reduction in IL-1beta level at 3 mg/kg, ip pretreated with zymosan for 30 mins followed by compound addition and measured after 4 to 24 hrs by ELISA. It is filed as functional, organism-based. As to conditions: time 4-24 hrs.
Test [7] concerns Mus musculus. The test can be described thus: Anti-inflammatory activity against CD-1 mouse model of zymosan-induced peritonitis assessed as reduction in IL-6 level at 3 mg/kg, ip pretreated with zymosan for 30 mins followed by compound addition and measured after 4 to 24 hrs by ELISA. It is filed as functional, organism-based. The note with it: time 4-24 hrs.
Test [8] has as its system Mus musculus. The test can be described thus: Anti-inflammatory activity against CD-1 mouse model of zymosan-induced peritonitis assessed as reduction in PGE2 level at 3 mg/kg, ip pretreated with zymosan for 30 mins followed by compound addition and measured after 4 to 24 hrs by ELISA. As to conditions: time 4-24 hrs. It is filed as functional, organism-based.
The test system of test [9] is Mus musculus. The test can be described thus: Anti-inflammatory activity against CD-1 mouse model of zymosan-induced peritonitis assessed as reduction in IL-10 level at 3 mg/kg, ip pretreated with zymosan for 30 mins followed by compound addition and measured after 24 hrs by ELISA. It is filed as functional, organism-based.
In test [10] the test system is J774.A1. Description: Modulation of IL-6 production in LPS-stimulated mouse J774.A1 cells at 1 uM incubated for 24 hrs by ELISA. It is filed as functional, cell-based. An outline of the steps: (§1)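 Murine J774A.1 macrophages were stimulated with LPS and exposed to test compounds. IL-6 and PGE2 released were measured in pg/mL. Mean ± SD.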
The test system of test [11] is J774.A1. The test can be described thus: Modulation of PGE2 production in LPS-stimulated mouse J774.A1 cells at 1 uM incubated for 24 hrs by ELISA. It is filed as functional, cell-based. The gist of the method:
as §1

Test [12] relates to Mus musculus. The test can be described thus: Anti-inflammatory activity against CD-1 mouse model of zymosan-induced peritonitis assessed as reduction in leucocyte recruitment in lavage fluid at 1 to 10 mg/kg, ip pretreated with zymosan for 30 mins followed by compound addition and measured after 4 to 24 hrs by TC10 automated cell counter analysis. It is filed as functional, organism-based. The note with it: dose 1-10 mg/kg, time 4-24 hrs. An outline of the steps: (§2)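 Mice got zymosan 500 mg/kg i.p.; test compound was injected i.p. 30 min later. PBS-only controls were included, along with a dexamethasone (3 mg/kg) reference group. Peritoneal exudate was collected at 4 and 24 h. Total cells were counted, and IL-1β, IL-6, PGE2 and IL-10 were measured in exudate, normalized to exudate levels. Mean ± SD.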

Test [13] has as its system Mus musculus. Description: Anti-inflammatory activity against CD-1 mouse model of zymosan-induced peritonitis assessed as reduction in IL-1beta level at 10 mg/kg, ip pretreated with zymosan for 30 mins followed by compound addition and measured after 4 to 24 hrs by ELISA. It is filed as functional, organism-based. The note with it: time 4-24 hrs. The gist of the method:
as §2

For test [14], the system named is Mus musculus. The test can be described thus: Anti-inflammatory activity against CD-1 mouse model of zymosan-induced peritonitis assessed as reduction in IL-6 level at 10 mg/kg, ip pretreated with zymosan for 30 mins followed by compound addition and measured after 4 to 24 hrs by ELISA. It is filed as functional, organism-based. The note with it: time 4-24 hrs. An outline of the steps:
as §2

Test [15] has as its system Mus musculus. The test can be described thus: Anti-inflammatory activity against CD-1 mouse model of zymosan-induced peritonitis assessed as reduction in PGE2 level at 10 mg/kg, ip pretreated with zymosan for 30 mins followed by compound addition and measured after 4 to 24 hrs by ELISA. It is filed as functional, organism-based. As to conditions: time 4-24 hrs. An outline of the steps:
as §2

Test [16] concerns Mus musculus. Description: Anti-inflammatory activity against CD-1 mouse model of zymosan-induced peritonitis assessed as reduction in IL-10 level at 10 mg/kg, ip pretreated with zymosan for 30 mins followed by compound addition and measured after 24 hrs by ELISA. It is filed as functional, organism-based. The gist of the method: as §2

Activity calls are given as the source filed them. No cut-off for these calls is given here.

As to `Cc1cc(C(=O)Nc2nnc(-c3ccc(-c4ccccc4N)cc3)s2)cc(Cl)n1`, the IC50 (as a rule, the concentration needed to halve the response being measured) in test [1] is 42.8 µM. Moreover, the “5-LO product formation inhibition (active/inactive)” value in test [2] was “Active”. The inhibition entry in [3] was “Dose-Dependent Effect”.
Consider `Nc1ccccc1-c1ccc(-c2nnc(NC(=O)c3c(Cl)ccnc3Cl)s2)cc1`, for which the Activity in test [4] worked out at 75.9%. For the same compound, the “5-LO product formation inhibition (active/inactive)” value in test [2] is “Active”. The inhibition result in [3] was “Dose-Dependent Effect”.
As for `C[C@@H]1C[C@H]2[C@@H]3CCC4=CC(=O)C=C[C@]4(C)[C@@]3(F)[C@@H](O)C[C@]2(C)[C@@]1(O)C(=O)CO`, the outcome in test [5], in test [6], in test [7], in [8] and in test [9] was Active.
Regarding `Cc1cc(C(=O)Nc2nnc(-c3ccc(-c4cccc(O)c4)cc3)s2)cc(Cl)n1`, in [2], the “5-LO product formation inhibition (active/inactive)” value was “inactive”.
On to `Nc1ccccc1-c1ccc(-c2nnc(NC(=O)c3ccccc3Br)s2)cc1`, for which the IC50 in [1] turned out to be 24.3 µM. In addition, the “5-LO product formation inhibition (active/inactive)” value in [2] was “Active”. For the same compound, the result in test [10] was inactive. Further, the result in test [11] was Active. The inhibition result in test [3] was “Dose-Dependent Effect”.
Regarding `O=C(Nc1nnc(-c2ccc(-c3cccc(O)c3)cc2)s1)c1ccccc1Br`, the Activity in test [4] was found to be 125%. The “5-LO product formation inhibition (active/inactive)” value in [2] was “Active”. Further, the outcome in test [10], in test [11], in test [12], in test [13], in test [14] and in test [15] was Active. In addition, the outcome in [16] was Active.
